pIC50: −log10 of the molar value. Some results are limits rather than exact numbers.

Cytochrome P450 2C9, sequence (P11712 whole entry): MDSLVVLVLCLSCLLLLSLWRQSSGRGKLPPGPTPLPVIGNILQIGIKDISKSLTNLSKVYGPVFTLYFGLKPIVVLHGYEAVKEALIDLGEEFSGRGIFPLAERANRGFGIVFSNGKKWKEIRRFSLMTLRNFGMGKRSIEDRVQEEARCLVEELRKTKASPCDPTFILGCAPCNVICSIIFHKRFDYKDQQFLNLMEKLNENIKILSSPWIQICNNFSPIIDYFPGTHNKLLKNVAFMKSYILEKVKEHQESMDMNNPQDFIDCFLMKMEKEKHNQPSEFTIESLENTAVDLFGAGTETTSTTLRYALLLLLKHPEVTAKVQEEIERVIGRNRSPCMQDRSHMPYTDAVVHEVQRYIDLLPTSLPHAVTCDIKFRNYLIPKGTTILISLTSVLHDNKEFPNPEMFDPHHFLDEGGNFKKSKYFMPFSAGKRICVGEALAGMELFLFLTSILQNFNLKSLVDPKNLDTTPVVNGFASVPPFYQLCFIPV
Voltage-gated inwardly rectifying potassium channel KCNH2, sequence (Q12809 whole entry): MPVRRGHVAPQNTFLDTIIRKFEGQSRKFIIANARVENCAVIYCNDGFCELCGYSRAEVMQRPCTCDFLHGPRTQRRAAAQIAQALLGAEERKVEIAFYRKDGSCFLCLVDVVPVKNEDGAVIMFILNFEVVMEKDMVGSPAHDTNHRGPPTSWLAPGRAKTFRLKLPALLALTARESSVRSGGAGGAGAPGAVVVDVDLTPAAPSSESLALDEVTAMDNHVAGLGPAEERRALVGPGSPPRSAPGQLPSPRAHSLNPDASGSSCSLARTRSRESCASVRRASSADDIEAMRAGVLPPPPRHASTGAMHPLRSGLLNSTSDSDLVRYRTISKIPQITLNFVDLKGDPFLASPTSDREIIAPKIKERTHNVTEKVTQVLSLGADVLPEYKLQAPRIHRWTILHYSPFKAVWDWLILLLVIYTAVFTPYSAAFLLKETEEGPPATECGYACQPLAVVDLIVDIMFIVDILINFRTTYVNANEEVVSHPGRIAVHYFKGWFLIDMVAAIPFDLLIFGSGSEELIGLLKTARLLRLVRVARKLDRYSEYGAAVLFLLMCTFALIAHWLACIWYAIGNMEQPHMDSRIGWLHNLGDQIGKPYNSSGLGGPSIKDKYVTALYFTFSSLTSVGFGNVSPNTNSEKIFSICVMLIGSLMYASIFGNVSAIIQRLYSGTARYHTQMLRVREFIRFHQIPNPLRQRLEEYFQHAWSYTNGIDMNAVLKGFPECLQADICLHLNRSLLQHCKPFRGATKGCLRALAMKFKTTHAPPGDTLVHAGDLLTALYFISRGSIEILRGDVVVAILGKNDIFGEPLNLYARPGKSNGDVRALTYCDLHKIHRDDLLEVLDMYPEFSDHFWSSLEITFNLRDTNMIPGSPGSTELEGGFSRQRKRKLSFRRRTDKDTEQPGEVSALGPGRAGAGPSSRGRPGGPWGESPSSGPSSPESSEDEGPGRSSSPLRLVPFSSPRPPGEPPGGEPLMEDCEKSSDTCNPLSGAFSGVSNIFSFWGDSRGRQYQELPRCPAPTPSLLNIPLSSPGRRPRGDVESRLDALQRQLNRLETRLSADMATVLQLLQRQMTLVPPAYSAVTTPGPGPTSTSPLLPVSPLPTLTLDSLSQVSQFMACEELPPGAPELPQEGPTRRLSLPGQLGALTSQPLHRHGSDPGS
Cytochrome P450 2D6, sequence (P10635 whole entry): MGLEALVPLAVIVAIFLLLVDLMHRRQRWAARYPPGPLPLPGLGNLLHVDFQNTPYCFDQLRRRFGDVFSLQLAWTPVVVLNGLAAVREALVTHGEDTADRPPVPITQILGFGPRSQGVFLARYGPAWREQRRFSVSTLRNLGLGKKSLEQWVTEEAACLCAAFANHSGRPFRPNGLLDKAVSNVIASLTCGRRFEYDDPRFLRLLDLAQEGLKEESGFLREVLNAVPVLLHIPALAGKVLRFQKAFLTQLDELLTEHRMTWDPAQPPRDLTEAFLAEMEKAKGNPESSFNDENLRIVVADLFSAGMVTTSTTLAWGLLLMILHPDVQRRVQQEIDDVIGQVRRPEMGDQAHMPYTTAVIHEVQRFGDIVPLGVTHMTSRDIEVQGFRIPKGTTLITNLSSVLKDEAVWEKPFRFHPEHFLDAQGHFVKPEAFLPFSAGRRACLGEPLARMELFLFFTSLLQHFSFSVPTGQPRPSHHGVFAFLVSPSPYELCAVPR

The first data set addresses Cytochrome P450 2C9 (Homo sapiens, UniProt P11712). Kind of data set: Inhibition of human CYP2C9 expressed in baculovirus infected insect cells using beetle D-luciferin as substrate preincubated for 30 mins followed by NADPH addition and measured after 30 mins by CYP450-Glo assay.
Conditions: not given
What is called pIC50 is the IC50 on a negative log10 scale, so that one unit is a factor of ten. Take `Nc1nc2ccc(C(=O)NCc3ccccc3[N+](=O)[O-])cc2s1`: the pIC50 was less than 4.60.
For the compound `COC(=O)c1ccc(COc2ccc3nc(N)sc3c2)cc1`, the pIC50 was less than 4.60.

Another data set relates to Trypanosoma cruzi. The data set can be described thus: Growth inhibition of trypomastigote form of Trypanosoma cruzi Y infected in human U2OS cells at 50 uM measured after 72 hrs by DRAQ5 DNA dye based confocal microscopic analysis relative to control. In kind it is organism-based. To be noted: Trypanosoma cruzi, Y, U2OS, read-out: GI.
Regarding `Nc1nc2ccc(C(=O)NCc3ccccc3[N+](=O)[O-])cc2s1`, the inhibition at 50 µM was determined as 19%.
As for `COC(=O)c1ccc(COc2ccc3nc(N)sc3c2)cc1`, the inhibition at 50 µM was found to be 8.79%.

Test system in a further data set: not listed separately
The data set can be described thus: Cytotoxicity against human U2OS cells assessed as reduction in cell number. Format: cell-based.
Conditions: not given
A word on the GI50: it is the concentration that inhibits growth by half. Regarding `Nc1nc2ccc(C(=O)NCc3ccccc3[N+](=O)[O-])cc2s1`, the GI50 is greater than 25 µM.
Still for that read-out and setting: as for `COC(=O)c1ccc(COc2ccc3nc(N)sc3c2)cc1`, the figure is greater than 25 µM.

Test system in the next data set: not listed separately
Kind of data set: Cytotoxicity against human A549 cells after 48 hrs by Celltiter-glo assay. Format: cell-based.
Conditions: not given
On the technique in general: ATP-based viability assays read luminescence as a measure of living cells.
The compound `Nc1nc2ccc(C(=O)NCc3ccccc3[N+](=O)[O-])cc2s1` registered a GI50 at 48 h greater than 25 µM.
Same read-out and setting: as for `COC(=O)c1ccc(COc2ccc3nc(N)sc3c2)cc1`, the figure is greater than 25 µM.

A further data set concerns Trypanosoma brucei. Kind of data set: Growth inhibition of Trypanosoma brucei bloodstream forms at 10 uM measured after 72 hrs by resazurin-based fluorescence assay relative to control. In kind it is organism-based. To be noted: Trypanosoma brucei, read-out: GI. For orientation: Alamar Blue is a resazurin reagent that responds to reducing activity.
Turning to `Nc1nc2ccc(C(=O)NCc3ccccc3[N+](=O)[O-])cc2s1`, the inhibition at 10 µM was determined as 18%.
Consider `COC(=O)c1ccc(COc2ccc3nc(N)sc3c2)cc1`, for which the inhibition at 10 µM is 22%.

Test system in another data set: not listed separately
Kind of data set: Selectivity ratio of IC50 for Leishmania major pteridine reductase 1 to IC50 for N-terminal His-tagged Trypanosoma brucei pteridine reductase 1.
Conditions: not given
Turning to `Nc1nc2ccc(C(=O)NCc3ccccc3[N+](=O)[O-])cc2s1`, the Ratio IC50 fell in the range of 2 to 100.
Same read-out and setting: as for `COC(=O)c1ccc(COc2ccc3nc(N)sc3c2)cc1`, the figure is 2 to 100.

Another data set has as its system Leishmania infantum. Kind of data set: Growth inhibition of luciferase expressing Leishmania infantum axenic amastigotes infected in human THP1 cells at 10 uM measured after 72 hrs by steady-glo luminescence assay relative to control. To be noted: leishmania infantum, 72 h, 10 µM. Format: organism-based.
In the case of `Nc1nc2ccc(C(=O)NCc3ccccc3[N+](=O)[O-])cc2s1`, the “growth inhibition (GI)” value is recorded as “Non-Toxic”.
Consider `COC(=O)c1ccc(COc2ccc3nc(N)sc3c2)cc1`, for which the “growth inhibition (GI)” value is recorded as “Non-Toxic”.

A further data set addresses Voltage-gated inwardly rectifying potassium channel KCNH2 (Homo sapiens, UniProt Q12809). The data set can be described thus: Displacement of Tracer Red from human ERG by fluorescence polarization assay.
Conditions: not given
In turn, `Nc1nc2ccc(C(=O)NCc3ccccc3[N+](=O)[O-])cc2s1` showed a pIC50 of less than 4.60.
The same measure, in the same setting: the figure for `COC(=O)c1ccc(COc2ccc3nc(N)sc3c2)cc1` is 4.60 to 5.00.

The target in another data set is Cytochrome P450 2C19 (Homo sapiens, UniProt P33261). Kind of data set: Inhibition of human CYP2C19 expressed in baculovirus infected insect cells using beetle D-luciferin as substrate preincubated for 30 mins followed by NADPH addition and measured after 30 mins by CYP450-Glo assay.
Cytochrome P450 2C19, sequence (P33261 whole entry): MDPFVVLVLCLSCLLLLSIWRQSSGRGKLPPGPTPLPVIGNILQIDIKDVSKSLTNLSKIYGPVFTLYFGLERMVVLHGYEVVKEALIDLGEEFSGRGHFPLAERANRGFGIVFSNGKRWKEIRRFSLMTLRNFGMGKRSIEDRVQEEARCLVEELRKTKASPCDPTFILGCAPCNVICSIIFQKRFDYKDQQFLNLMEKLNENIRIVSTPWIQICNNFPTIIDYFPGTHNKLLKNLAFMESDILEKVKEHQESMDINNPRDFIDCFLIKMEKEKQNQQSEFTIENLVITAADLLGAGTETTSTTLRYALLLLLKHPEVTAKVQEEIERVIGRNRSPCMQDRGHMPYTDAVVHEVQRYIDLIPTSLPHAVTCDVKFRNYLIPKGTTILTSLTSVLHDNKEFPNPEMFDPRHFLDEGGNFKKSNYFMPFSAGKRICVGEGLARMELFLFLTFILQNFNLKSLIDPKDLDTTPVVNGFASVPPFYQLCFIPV
Conditions: not given
The compound `Nc1nc2ccc(C(=O)NCc3ccccc3[N+](=O)[O-])cc2s1` had a pIC50 of less than 4.60.
Still for that read-out and setting: as for `COC(=O)c1ccc(COc2ccc3nc(N)sc3c2)cc1`, the figure is greater than 5.00.

Test system in another data set: not listed separately
The data set can be described thus: Cytotoxicity against human THP1 cells after 72 hrs by MTT assay. In kind it is cell-based, THP-1. The settings on record: read-out: NOAEL. In general terms: Tetrazolium dyes change colour on reduction, which living cells bring about.
Take `Nc1nc2ccc(C(=O)NCc3ccccc3[N+](=O)[O-])cc2s1`: the MNTC at 72 h was greater than 25 µM.
On the same count and under the same terms, as for `COC(=O)c1ccc(COc2ccc3nc(N)sc3c2)cc1`, the figure is 10 to 25 µM.

A further data set deals with T1, Pteridine reductase 1 (Leishmania major) (UniProt Q01782).
T1 sequence (whole entry): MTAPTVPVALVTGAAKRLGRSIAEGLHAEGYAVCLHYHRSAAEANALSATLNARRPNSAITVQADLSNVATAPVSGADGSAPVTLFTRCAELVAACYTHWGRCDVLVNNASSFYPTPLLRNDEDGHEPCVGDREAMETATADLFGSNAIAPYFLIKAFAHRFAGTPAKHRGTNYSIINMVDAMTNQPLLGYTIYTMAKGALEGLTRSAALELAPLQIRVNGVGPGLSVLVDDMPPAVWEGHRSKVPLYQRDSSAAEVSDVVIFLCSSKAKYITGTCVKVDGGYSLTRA
Kind of data set: Inhibition of Leishmania major pteridine reductase 1 at 50 uM using di-hydrobiopterine as substrate in presence of NADPH relative to control.
Conditions: not given
A digest of the protocol:
(§1)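 Photometric PTR1 assay with NADPH and dihydrobiopterin substrate. H₄B formation is coupled non-enzymatically to cytochrome c reduction, read as signal increase at 550 nm.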
With `Nc1nc2ccc(C(=O)NCc3ccccc3[N+](=O)[O-])cc2s1`, the inhibition is greater than 60%.
Same read-out and setting: the figure for `COC(=O)c1ccc(COc2ccc3nc(N)sc3c2)cc1` is greater than 60%.

Another data set concerns Trypanosoma brucei. Kind of data set: Inhibition of N-terminal His-tagged Trypanosoma brucei pteridine reductase 1 at 50 uM using di-hydrobiopterine as substrate measured at 1 min interval for 50 mins in presence of NADPH relative to control.
Conditions: not given
A digest of the protocol: as §1
`Nc1nc2ccc(C(=O)NCc3ccccc3[N+](=O)[O-])cc2s1`: the inhibition was greater than 60%.
Same read-out and setting: the figure for `COC(=O)c1ccc(COc2ccc3nc(N)sc3c2)cc1` is greater than 60%.

The target of the next data set is Cytochrome P450 3A4 (Homo sapiens, UniProt P08684). Kind of data set: Inhibition of human CYP3A4 expressed in baculovirus infected insect cells using beetle D-luciferin as substrate preincubated for 30 mins followed by NADPH addition and measured after 30 mins by CYP450-Glo assay.
Cytochrome P450 3A4, sequence (P08684 whole entry): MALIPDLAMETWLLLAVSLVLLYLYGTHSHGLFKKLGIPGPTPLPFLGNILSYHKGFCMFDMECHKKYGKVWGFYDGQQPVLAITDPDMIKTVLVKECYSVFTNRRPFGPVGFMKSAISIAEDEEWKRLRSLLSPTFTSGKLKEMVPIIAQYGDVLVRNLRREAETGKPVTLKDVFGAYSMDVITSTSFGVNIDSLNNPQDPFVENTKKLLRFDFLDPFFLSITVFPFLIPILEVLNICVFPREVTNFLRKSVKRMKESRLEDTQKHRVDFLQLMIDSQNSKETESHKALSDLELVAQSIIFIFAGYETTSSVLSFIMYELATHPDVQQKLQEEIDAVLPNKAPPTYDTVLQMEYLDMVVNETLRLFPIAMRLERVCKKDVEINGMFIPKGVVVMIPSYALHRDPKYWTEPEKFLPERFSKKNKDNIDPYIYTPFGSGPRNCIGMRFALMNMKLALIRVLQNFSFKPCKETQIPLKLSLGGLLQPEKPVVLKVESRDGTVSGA
Conditions: not given
Compound `Nc1nc2ccc(C(=O)NCc3ccccc3[N+](=O)[O-])cc2s1` gave a pIC50 greater than 5.00.
Same read-out and setting: the figure for `COC(=O)c1ccc(COc2ccc3nc(N)sc3c2)cc1` is 4.60 to 5.00.

Test system in the next data set: not listed separately
The data set can be described thus: Mitochondrial toxicity in human 786-O cells measured after 6 hrs by MitoTracker Red chloromethyl-X-rosamine based assay. In kind it is cell-based, 786-0.
Conditions: not given
As usually defined, the IC50 is the concentration that gives 50% inhibition. A higher IC50 goes with weaker potency in that assay. In the case of `Nc1nc2ccc(C(=O)NCc3ccccc3[N+](=O)[O-])cc2s1`, the IC50 at 6 h was less than 10 µM.
In turn, `COC(=O)c1ccc(COc2ccc3nc(N)sc3c2)cc1` gave an IC50 at 6 h greater than 25 µM.

The next data set deals with T2, Pteridine reductase 1 (Leishmania major, UniProt Q01782).
T2 sequence (Q01782 whole entry): T1 sequence (whole entry)
The data set can be described thus: Inhibition of Leishmania major pteridine reductase 1 using di-hydrobiopterine as substrate in presence of NADPH. To be noted: read-out: IC50. A digest of the protocol: as §1
As for `Nc1nc2ccc(C(=O)NCc3ccccc3[N+](=O)[O-])cc2s1`, the negative logarithm of the IC50 (pIC50) is 5.45.
Same read-out and setting: the figure for `COC(=O)c1ccc(COc2ccc3nc(N)sc3c2)cc1` is 4.18.

Molecular target in another data set: not listed separately
Kind of data set: Inhibition of N-terminal His-tagged Trypanosoma brucei pteridine reductase 1 using di-hydrobiopterine as substrate measured at 1 min interval for 50 mins in presence of NADPH.
Conditions: not given
The essentials:
as §1
With `Nc1nc2ccc(C(=O)NCc3ccccc3[N+](=O)[O-])cc2s1`, the pIC50 was 5.19.
`COC(=O)c1ccc(COc2ccc3nc(N)sc3c2)cc1`: the pIC50 is 5.77.

Another data set addresses Cytochrome P450 2D6 (Homo sapiens, UniProt P10635). Kind of data set: Inhibition of human CYP2D6 expressed in baculovirus infected insect cells using beetle D-luciferin as substrate preincubated for 30 mins followed by NADPH addition and measured after 30 mins by CYP450-Glo assay.
Conditions: not given
For `Nc1nc2ccc(C(=O)NCc3ccccc3[N+](=O)[O-])cc2s1`, the negative logarithm of the IC50 (pIC50) is less than 4.60.
Same read-out and setting: the figure for `COC(=O)c1ccc(COc2ccc3nc(N)sc3c2)cc1` is less than 4.60.

The target of a further data set is T3, Cytochrome P450 1A2 (Homo sapiens, UniProt P05177).
T3 sequence (P05177 whole entry): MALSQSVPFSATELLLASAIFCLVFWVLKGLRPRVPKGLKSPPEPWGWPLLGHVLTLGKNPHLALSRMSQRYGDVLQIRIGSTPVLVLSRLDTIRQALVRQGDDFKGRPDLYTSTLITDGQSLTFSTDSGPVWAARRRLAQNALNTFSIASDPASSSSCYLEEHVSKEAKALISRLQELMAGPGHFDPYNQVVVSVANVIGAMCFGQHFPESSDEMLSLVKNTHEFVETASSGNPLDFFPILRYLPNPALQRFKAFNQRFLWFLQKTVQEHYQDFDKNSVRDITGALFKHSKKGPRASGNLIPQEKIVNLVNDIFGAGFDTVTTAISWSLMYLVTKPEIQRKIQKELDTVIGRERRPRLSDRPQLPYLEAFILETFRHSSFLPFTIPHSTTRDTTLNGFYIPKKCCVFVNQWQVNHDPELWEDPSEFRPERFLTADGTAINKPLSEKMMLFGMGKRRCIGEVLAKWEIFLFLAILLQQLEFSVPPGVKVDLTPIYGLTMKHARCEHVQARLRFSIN
Kind of data set: Inhibition of human CYP1A2 expressed in baculovirus infected insect cells using beetle D-luciferin as substrate preincubated for 30 mins followed by NADPH addition and measured after 30 mins by CYP450-Glo assay.
Conditions: not given
`Nc1nc2ccc(C(=O)NCc3ccccc3[N+](=O)[O-])cc2s1`: the pIC50 is less than 4.60.
Still for that read-out and setting: the figure for `COC(=O)c1ccc(COc2ccc3nc(N)sc3c2)cc1` is less than 4.60.
